An excerpt weighted towards active compounds, which were near 2.6% of everything screened.
Platelet DG rel: inhibitors of platelet dense granule secretion, primary screen, cell-based, MLPCN, human platelets | human platelet-rich plasma, SFLLRN dense granule ATP release, luminescence | inhibition, %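 (compounds screened at 7.5 µM in platelet-rich plasma)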 | hit rate 0.22% among 300,000;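 active = mean replicate score, as percent of positive control, at or above 50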
SENP8 block-1: SENP8 protease inhibitors, primary screen, biochemical, luminescence; Sentrin-specific protease 8 (Homo sapiens), Q96LD8; purified SENP8, Z-RLRGG-aminoluciferin cleavage; inhibition, % at 10 µM; hit rate 1.2% among 330,000; AID 2540, 2010; in the data active = inhibition above about 50%
Target sequence (Q96LD8 whole entry, looked up): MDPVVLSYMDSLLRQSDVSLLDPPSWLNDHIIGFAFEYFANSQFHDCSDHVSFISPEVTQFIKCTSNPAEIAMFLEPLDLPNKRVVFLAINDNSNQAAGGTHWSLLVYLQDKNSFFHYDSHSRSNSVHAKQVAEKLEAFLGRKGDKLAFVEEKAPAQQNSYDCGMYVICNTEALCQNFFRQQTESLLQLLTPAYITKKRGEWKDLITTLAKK
SENP7 inh: SENP7 protease inhibitors, primary screen, biochemical, luminescence, uHTS. inhibition, % at 5 µM. recombinant SENP7, Z-RLRGG-aminoluciferin luminescence, 40 min. hit rate 1.5% among 330,000. Sentrin-specific protease 7 (Homo sapiens), Q9BQF6;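 active = inhibition above about 50% at the single test dose, limit read from the data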
SENP8 block-2: human SENP8 protease inhibitors, primary screen, biochemical, fluorescence, Nedd8 protein substrate, uHTS; Sentrin-specific protease 8 (Homo sapiens), Q96LD8; recombinant SENP8; inhibition, % at 20 µM; hit rate 0.64% among 360,000; in the data active = inhibition mostly above about 40%, no sharp cut-off; inactive = mostly below about 27%
SENP6 block: SENP6 protease inhibitors, primary screen, biochemical, luminescence, uHTS; Recombinant SENP6 catalytic domain, aminoluciferin luminescence; inhibition, % at 10 µM; hit rate 1.8% among 330,000; AID 2599, 2010;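 active = inhibition above about 50% at the single tested dose, limit read from the data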
SENP1 FRET inh: human SENP1 catalytic domain inhibitors, primary screen, biochemical, FRET, uHTS; Sentrin-specific protease 1 (Homo sapiens), Q9P0U3; recombinant SENP1 catalytic domain, CyPet-SUMO1-YPet FRET cleavage; inhibition, % at 10 µM; hit rate 0.21% among 360,000; AID 624204, 2012;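 active = inhibition at least 30% at 10 µM, raw YFP signal under a set limit, fluorescence ratio 0.5 to 1.5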
Target sequence (Q9P0U3 419-644 limits assumed): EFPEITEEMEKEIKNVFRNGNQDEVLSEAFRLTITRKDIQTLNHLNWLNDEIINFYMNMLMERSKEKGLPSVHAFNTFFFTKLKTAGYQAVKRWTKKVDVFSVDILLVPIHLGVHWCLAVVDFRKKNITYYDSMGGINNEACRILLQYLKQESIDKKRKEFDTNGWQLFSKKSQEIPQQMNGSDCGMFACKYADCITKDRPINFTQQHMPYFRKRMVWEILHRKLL
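Compound: 10 µM single point, 0.5% DMSO; Test system: hSENP1 catalytic domain, recombinant; Timing: 50 min reaction at room temperature; Technique: FRET, CFP and YFP emission; Control set: no-enzyme wells low, DMSO-plus-enzyme wells high control.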
SENP8 conf: SENP8 protease inhibitors, retest, confirmation, biochemical, luminescence, single concentration. hit rate 40% among 6,200. inhibition, % at 12.5 µM. Recombinant SENP8, Z-RLRGG-aminoluciferin luminescence, 60 min. shares compounds with SENP7 inh;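 active = mean inhibition across replicates above about 50%, limit read from the data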
SENP6 confirm: SENP6 protease inhibitors, confirmation, biochemical, luminescence, single concentration; shares compounds with SENP7 inh; recombinant SENP6, Z-RLRGG-aminoluciferin luminescence; inhibition, % at 12.5 µM; hit rate 58% among 6,200; AID 488915, 2010
SENP7 confirm: SENP7 protease inhibitors, retest, confirmation, biochemical, luminescence, single concentration. hit rate 69% among 6,200. recombinant SENP7, Z-RLRGG-aminoluciferin luminescence, 40 min. inhibition, % at 12.5 µM. shares compounds with SENP7 inh
Casp3 select: caspase-3 protease inhibitors, confirmation, selectivity assay for SENP inhibitor project, biochemical, single concentration; shares compounds with SENP7 inh; purified caspase-3, Z-DEVD-aminoluciferin luminescence, 60 min; inhibition, % at 12.5 µM; hit rate 60% among 6,200;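 active = mean inhibition above about 50%, limit read from the data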
Target sequence (P42574 28-227 limits assumed): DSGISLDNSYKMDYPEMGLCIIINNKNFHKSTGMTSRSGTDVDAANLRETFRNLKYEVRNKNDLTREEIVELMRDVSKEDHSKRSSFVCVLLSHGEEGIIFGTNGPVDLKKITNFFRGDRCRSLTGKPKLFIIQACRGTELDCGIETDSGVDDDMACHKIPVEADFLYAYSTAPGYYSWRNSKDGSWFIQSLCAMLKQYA
Luc interf: luminescence interference (SENP counter-screen). Pre-incubated SENP8/Z-RLRGG-aminoluciferin, luciferase luminescence interference. inhibition, % at 12.5 µM. AID 488919. hit rate 39% among 6,200. shares compounds with SENP7 inh;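 active = mean inhibition above about 50% when retested at one dose, limit read from the data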
Numbers stand for hits; i = inactive; nt = not tested or not shown.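 Rule for the calls, unless noted: active = mean inhibition above about 50% in the one-dose retest (limit read from the data); inactive = the rest.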

SMILES	Platelet DG rel	SENP8 block-1	SENP7 inh	SENP8 block-2	SENP6 block	SENP1 FRET inh	SENP8 conf	SENP6 confirm	SENP7 confirm	Casp3 select	Luc interf
CCOC(=O)CSC1=NC(=O)/C(=C\c2ccc(OC(C)=O)cc2)S1	i	i	78.2	i	71.9	i	56.9	52.0	73.4	i	77.1
CC(=O)N1CC=C2C(C#N)=C(N)C(C#N)(C#N)[C@H](c3ccoc3)[C@H]2C1	i	i	i	i	i	i	nt	nt	nt	nt	nt
O=C(Cc1ccccc1)NNC(=O)Nc1ccc(Cl)c(Cl)c1	i	i	i	i	i	i	nt	nt	nt	nt	nt
COc1ccc(C(=O)Nc2nccs2)cc1	i	i	i	i	51.9	i	i	i	63.1	63.8	i
Cc1nn2cc(-c3ccc(-c4ccccc4)cc3)nc2s1	i	i	58	i	i	i	i	i	i	i	i
CN(C(=O)COC(=O)c1cccnc1Nc1ccccc1F)C1CCS(=O)(=O)C1 (stereo unspecified)	i	i	56	i	58	i	i	i	74	75	53
COc1ccc(CC(=O)NCc2ccccc2F)cc1S(=O)(=O)N1CCOCC1	nt	nt	nt	i	nt	i	nt	nt	nt	nt	nt
O=C(Nc1cccc2nsnc12)c1ccc2c(c1)OCO2	i	52	60	i	69	i	i	66	77	67	i
O=C(Nc1nnc(CSCc2ccccc2F)s1)c1cccc([N+](=O)[O-])c1	i	i	i	i	56	i	i	i	i	i	i
Nc1nc2cc(Br)ccc2o1	nt	nt	nt	i	nt	i	nt	nt	nt	nt	nt
COc1ccc(S(=O)(=O)NC2CC(=O)N(c3cccc(F)c3)C2)cc1OC (stereo unspecified)	i	i	i	i	i	i	nt	nt	nt	nt	nt
NC(=O)c1ccccc1NC(=O)Nc1cccc(Cl)c1	i	81.9	92.1	i	60.5	i	86.5	87.3	99.4	81.8	88.7
CC1(C)CC(=O)C=C(c2cccc(Cl)c2O)C1	nt	i	i	i	i	i	nt	nt	nt	nt	nt
Cc1cc2c(cc1C)C(=O)NC(C)(C)C2	i	i	58.8	i	i	i	i	i	i	i	i
COc1ccc(-n2c(N)c(C(=O)NCc3ccco3)c3nc4ccccc4nc32)cc1	i	i	i	i	i	i	nt	nt	nt	nt	nt
COc1ccc(NC(=O)n2ncc3c(C)cccc32)cc1	i	72	61	i	74	i	84	83	95	63	73
c1ccc(Nc2nc(-c3cccs3)cs2)nc1	i	94	83	i	92	i	96	97	102	88	94
Cc1cc(N/C=C/C(=O)c2ccccc2)ccc1Br	i	62	80	i	67	i	i	i	i	i	i
C/C(=N\NC(=O)c1ccncc1)c1cc2ccccc2oc1=O	i	i	i	i	i	i	nt	nt	nt	nt	nt
CCOc1ccc(-c2nc(-c3ccccc3C)no2)cc1	i	95	99	nt	93	nt	70	56	i	78	i
COc1c(Cl)cccc1-c1cn2ccccc2n1	i	88.5	92.7	i	93.0	i	92.7	92.6	100.7	92.2	i
C/C(CC(C)C)=N\NS(=O)(=O)c1ccc(C)c([N+](=O)[O-])c1	i	i	i	i	85	i	i	i	i	i	i
O=C(O)Cc1ccc(C(=O)c2ccccc2)s1	i	i	i	i	i	i	nt	nt	nt	nt	nt
O=C(Nc1ccnc(=O)[nH]1)c1sc2ccccc2c1Cl	i	52	54	i	74	i	i	i	i	i	i
CCN(C(=O)c1ccc(NC(C)=O)cc1)c1ccccc1	i	i	i	i	i	i	nt	nt	nt	nt	nt
SMILES	Platelet DG rel	SENP8 block-1	SENP7 inh	SENP8 block-2	SENP6 block	SENP1 FRET inh	SENP8 conf	SENP6 confirm	SENP7 confirm	Casp3 select	Luc interf
CSc1nsc(/C=C/Nc2ccc(F)cc2)c1C#N	i	i	i	i	i	i	nt	nt	nt	nt	nt
CCOC(=O)c1cc(=O)n2c(nc3ccccc32)[nH]1	i	76.3	78.9	i	83.5	i	82.3	82.7	96.5	94.0	56.4
Cc1ccccc1/C(N)=N/OC(=O)c1cccs1	i	i	i	i	74.1	i	55.7	55.3	83.9	80.3	61.5
Cc1ccc(Cl)cc1N1CCN(S(=O)(=O)c2ccc3c(c2)OCCO3)CC1	i	i	i	i	i	i	nt	nt	nt	nt	nt
COC(=O)c1ccc(C(=O)N=c2sccn2C)cc1	i	i	51.9	i	55.3	i	i	i	76.4	78.0	i
Oc1c(C=Nc2cccnc2)sc2ccccc12	i	58	i	i	78	i	i	73	95	81	75
CN(C)S(=O)(=O)c1cccc(NC(=O)CCc2nc3cc(S(=O)(=O)N4CCOCC4)ccc3n2C)c1	i	i	i	i	i	i	nt	nt	nt	nt	nt
Cc1nc(C#N)c(N/N=C/c2cccc(Cl)c2)o1	i	86.1	i	i	77.9	i	i	90.7	99.8	79.9	84.2
C=CCOc1ccc(Br)cc1/C=C1/SC(=Nc2ccc(C(=O)O)cc2)NC1=O	nt	nt	nt	i	nt	i	nt	nt	nt	nt	nt
CCCCCc1ccc2cc(C#N)ccc2n1	nt	nt	nt	i	nt	i	nt	nt	nt	nt	nt
Cc1ccc(N2CC(C(=O)N3CCCCCC3)CC2=O)cc1 (stereo unspecified)	i	i	i	i	i	i	nt	nt	nt	nt	nt
Cc1nc(/C(N)=N/OC(=O)c2ccccc2Cl)c(C(F)(F)F)o1	i	80	88	i	83	i	88	88	98	95	88
C=CCNC(=O)C1CC(=O)N(c2ccc(OCc3ccc(F)cc3)cc2)C1 (stereo unspecified)	i	79	91	i	92	i	65	86	96	88	i
COC(=O)c1ccc2nc(-c3ccc(S(C)(=O)=O)cc3)cn2c1	i	i	i	i	i	i	nt	nt	nt	nt	nt
Cc1cc(C)c2cccc(N)c2n1	i	i	i	i	71	i	i	i	i	i	i
